Several values for one entry are separate records, joined by “and”; a condition that tells them apart may be missing. Identical values can stand only once.
Test system: Fibroblast
Assay: Multiplex assay against human fibroblast
Format: toxicity, cell-based
Procedure, shortened: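 Hoechst33342, BioTracker Green Microtubule Cytoskeleton Dye, MitoTracker Red and Annexin V Alexa Fluor 680 were added to live cells at seeding, and imaging on a CQ1 microscope at 37°C and 5% CO2 followed compound addition. Gating by CellPathfinder machine learning separated cells into Hoechst high-intensity objects or normal cells, then normal cells into healthy, pyknosed or fragmented nuclei, then pyknosed cells into mitotic or apoptotic. Per cents of healthy-nucleus cells are reported for the tubulin, mitochondrial-mass and membrane-permeability phenotypes.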

[1] = 12 h, 1 µM, compound concentration 1 uM
[2] = 12 h, 10 µM, compound concentration 10 uM
[3] = 24 h, 1 µM, compound concentration 1 uM
[4] = 24 h, 10 µM, compound concentration 10 uM
[5] = 48 h, 1 µM, compound concentration 1 uM
[6] = 48 h, 10 µM, compound concentration 10 uM

O=C1NC(NC23CC4CC(CC(C4)C2)C3)=N/C1=C\c1ccc2ncsc2c1
Population Apoptotic (%) [1]: 51.97% and 44.44% | Population Fragmented Nuclei (%) [1]: 23.55% and 19.79% | Population Healthy Nuclei (%) [1]: 57.53% and 66.62% | Population Hoechst High Intensity Objects (%) [1]: 0% | Population Membrane Permeable-Phenotype (%) [1]: 1.3% and 2.27% | Population Mitochondria Different-Phenotype (%) [1]: 3.63% and 2.49% | Population Mitotic Cells (%) [1]: 48.03% and 55.56% | Population Normal (%) [1]: 100% | Population Pyknosed Nuclei (%) [1]: 18.93% and 13.6% | Population Tubulin-Different-Phenotype (%) [1]: 8.81% and 11.79% | Total Cell Count [1]: 671 and 662 | Population Apoptotic (%) [2]: 45.21% and 45.31% | Population Fragmented Nuclei (%) [2]: 36.23% and 36.1% | Population Healthy Nuclei (%) [2]: 32.66% and 30.01% | Population Hoechst High Intensity Objects (%) [2]: 28.04% and 33.79% | Population Membrane Permeable-Phenotype (%) [2]: 0.36% and 0.46% | Population Mitochondria Different-Phenotype (%) [2]: 0% | Population Mitotic Cells (%) [2]: 54.79% and 54.69% | Population Normal (%) [2]: 71.96% and 66.21% | Population Pyknosed Nuclei (%) [2]: 31.11% and 33.89% | Population Tubulin-Different-Phenotype (%) [2]: 0.73% and 7.37% | Total Cell Count [2]: 1166 and 1092 | Population Apoptotic (%) [3]: 49.15% and 52.44% | Population Fragmented Nuclei (%) [3]: 25.03% and 19.5% | Population Healthy Nuclei (%) [3]: 59% and 67.8% | Population Hoechst High Intensity Objects (%) [3]: 0% and 0.15% | Population Membrane Permeable-Phenotype (%) [3]: 2.52% and 1.37% | Population Mitochondria Different-Phenotype (%) [3]: 0.92% and 0.91% | Population Mitotic Cells (%) [3]: 50.85% and 47.56% | Population Normal (%) [3]: 100% and 99.85% | Population Pyknosed Nuclei (%) [3]: 15.97% and 12.69% | Population Tubulin-Different-Phenotype (%) [3]: 12.84% and 17.12% | Total Cell Count [3]: 739 and 647 | Population Apoptotic (%) [4]: 48.2% and 49.02% | Population Fragmented Nuclei (%) [4]: 28.62% and 33.38% | Population Healthy Nuclei (%) [4]: 37.8% and 32.44% | Population Hoechst High Intensity Objects (%) [4]: 27.11% and 32.18% | Population Membrane Permeable-Phenotype (%) [4]: 0.64% and 0.41% | Population Mitochondria Different-Phenotype (%) [4]: 0.32% and 0% | Population Mitotic Cells (%) [4]: 51.8% and 50.98% | Population Normal (%) [4]: 72.89% and 67.82% | Population Pyknosed Nuclei (%) [4]: 33.57% and 34.18% | Population Tubulin-Different-Phenotype (%) [4]: 1.6% and 2.89% | Total Cell Count [4]: 1136 and 1100 | Population Apoptotic (%) [5]: 58.9% and 52.22% | Population Fragmented Nuclei (%) [5]: 13.24% and 13.94% | Population Healthy Nuclei (%) [5]: 69.8% and 71.47% | Population Hoechst High Intensity Objects (%) [5]: 0% | Population Membrane Permeable-Phenotype (%) [5]: 1.5% and 2.72% | Population Mitochondria Different-Phenotype (%) [5]: 1.5% and 0.91% | Population Mitotic Cells (%) [5]: 41.1% and 47.78% | Population Normal (%) [5]: 100% | Population Pyknosed Nuclei (%) [5]: 16.96% and 14.59% | Population Tubulin-Different-Phenotype (%) [5]: 20.97% and 31.75% | Total Cell Count [5]: 861 and 617 | Population Apoptotic (%) [6]: 50.75% and 49.7% | Population Fragmented Nuclei (%) [6]: 29.22% and 30.74% | Population Healthy Nuclei (%) [6]: 35.44% and 26.72% | Population Hoechst High Intensity Objects (%) [6]: 25.71% and 37.77% | Population Membrane Permeable-Phenotype (%) [6]: 0.6% and 0.49% | Population Mitochondria Different-Phenotype (%) [6]: 0.6% and 0% | Population Mitotic Cells (%) [6]: 49.25% and 50.3% | Population Normal (%) [6]: 74.29% and 62.23% | Population Pyknosed Nuclei (%) [6]: 35.34% and 42.54% | Population Tubulin-Different-Phenotype (%) [6]: 1.19% and 2.91% | Total Cell Count [6]: 1276 and 1239
